{"source": "ChEMBL document CHEMBL1153911", "about": "(Bioorg Med Chem Lett, 2009)", "key": {"[1]": {"organism": "Homo sapiens", "assay": "Selectivity ratio of Ki for kappa opioid receptor to Ki for mu opioid receptor", "in_short": "(§1)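 CHO cell membranes (50 µg) expressing cloned mu, delta or kappa opioid receptors, labelled with […] (mu), [3H]NTI (delta) or [3H]norBNI (kappa), with varying drug concentrations, 90 min at 30 °C. […] IC50 from Hill-plot linear regression, converted to Ki by Cheng-Prusoff.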"}, "[2]": {"organism": "Homo sapiens", "assay": "Selectivity ratio of Ki for delta opioid receptor to Ki for mu opioid receptor", "in_short": "as §1"}, "[3]": {"target": "T1, Mu-type opioid receptor (Homo sapiens, UniProt P35372)", "T1 sequence (P35372 whole entry)": "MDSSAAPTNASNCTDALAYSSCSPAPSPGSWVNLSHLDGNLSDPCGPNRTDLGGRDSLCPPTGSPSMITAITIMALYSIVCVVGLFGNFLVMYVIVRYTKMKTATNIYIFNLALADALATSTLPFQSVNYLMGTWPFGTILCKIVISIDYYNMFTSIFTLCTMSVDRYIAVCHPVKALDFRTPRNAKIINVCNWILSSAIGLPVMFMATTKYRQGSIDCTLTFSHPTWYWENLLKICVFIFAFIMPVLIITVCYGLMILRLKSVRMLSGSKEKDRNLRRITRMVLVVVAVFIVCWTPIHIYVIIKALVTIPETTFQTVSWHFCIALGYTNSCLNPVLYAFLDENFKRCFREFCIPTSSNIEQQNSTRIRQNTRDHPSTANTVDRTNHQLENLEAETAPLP", "assay": "[…] activity against mu opioid receptor expressed in CHO cells assessed as stimulation [35S]GTPgammaS binding relative to DAMGO", "assay_type": "functional, cell-based", "parameters": "concentration or dose not given beside the values", "in_short": "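Membranes (10 µg) from the same receptor-expressing CHO cells incubated 30 min with 10 µM GDP, 0.1 nM [35S]GTPγS and varying drug concentrations. Nonspecific binding defined by 10 µM unlabelled GTPγS. Relative Emax and EC50 from nonlinear regression of concentration-effect curves.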"}, "[4]": {"target": "T1, Mu-type opioid receptor", "assay": "Displacement of [3H]DAMGO from mu opioid receptor expressed in CHO cells", "assay_type": "cell-based"}, "[5]": {"target": "Delta-type opioid receptor (Homo sapiens, UniProt P41143)", "sequence (P41143 whole entry)": "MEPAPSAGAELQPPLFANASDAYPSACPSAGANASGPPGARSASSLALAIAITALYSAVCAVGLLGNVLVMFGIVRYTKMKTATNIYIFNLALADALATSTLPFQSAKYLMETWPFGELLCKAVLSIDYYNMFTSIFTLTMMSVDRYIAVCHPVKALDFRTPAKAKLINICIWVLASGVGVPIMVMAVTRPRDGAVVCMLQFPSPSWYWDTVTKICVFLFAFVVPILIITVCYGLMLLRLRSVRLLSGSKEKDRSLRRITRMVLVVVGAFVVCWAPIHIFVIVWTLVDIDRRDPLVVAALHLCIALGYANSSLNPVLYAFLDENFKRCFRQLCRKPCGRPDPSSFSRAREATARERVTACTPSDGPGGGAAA", "assay": "Displacement of [3H]NTI from delta opioid receptor expressed in CHO cells", "assay_type": "cell-based", "in_short": "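CHO cell membranes (50 µg) expressing cloned mu, delta or kappa opioid receptors, labelled with […] (mu), [3H]NTI (delta) or [3H]norBNI (kappa), with varying drug concentrations, 90 min at 30 °C. IC50 from Hill-plot linear regression, converted to Ki by Cheng-Prusoff.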"}, "[6]": {"target": "Kappa-type opioid receptor (Homo sapiens, UniProt P41145)", "sequence (P41145 whole entry)": "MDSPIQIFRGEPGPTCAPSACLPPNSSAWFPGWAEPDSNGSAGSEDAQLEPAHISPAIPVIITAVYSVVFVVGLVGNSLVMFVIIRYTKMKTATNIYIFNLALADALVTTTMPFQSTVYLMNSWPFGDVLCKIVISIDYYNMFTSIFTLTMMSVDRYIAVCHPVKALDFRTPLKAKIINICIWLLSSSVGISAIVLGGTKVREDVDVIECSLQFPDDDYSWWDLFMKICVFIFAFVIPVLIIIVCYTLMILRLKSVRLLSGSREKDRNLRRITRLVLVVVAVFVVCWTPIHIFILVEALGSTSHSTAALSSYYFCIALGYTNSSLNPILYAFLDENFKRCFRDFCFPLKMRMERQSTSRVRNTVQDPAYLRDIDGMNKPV", "assay": "Displacement of [3H]norBNI from kappa opioid receptor expressed in CHO cells", "assay_type": "cell-based"}, "[7]": {"target": "T1, Mu-type opioid receptor", "details": "CHO"}}}
{"smiles": "O=C(O[C@@]12CCC(=O)[C@@H]3Oc4c(O)ccc5c4[C@@]31CCN(CC1CC1)[C@@H]2C5)c1ccc2ccccc2n1", "values": [{"measurement": "Ratio Ki", "setting": "[1]", "result": 47}, {"measurement": "Ratio Ki", "setting": "[2]", "result": 16}, {"measurement": "Activity", "setting": "[3]", "result": 0, "unit": "%"}]}
{"smiles": "C[C@@H](O)[C@H](NC(=O)[C@H](NC(=O)[C@@H](NC(=O)[C@H](CCCNC(=N)N)NC(=O)C(Cc1c[nH]c2ccccc12)NC(=O)[C@@H](Cc1ccc(O)cc1)NC(=O)[C@H](CS)NC(=O)[C@H](N)Cc1ccccc1)[C@@H](C)O)C(C)(C)S)C(=O)O", "note": "(stereo in doubt)", "values": [{"measurement": "Ratio Ki", "setting": "[1]", "result": 501}, {"measurement": "Ratio Ki", "setting": "[2]", "result": 713}, {"measurement": "Activity", "setting": "[3]", "result": 0, "unit": "%"}]}
{"smiles": "O=C(O[C@@]12CCC(=O)[C@@H]3Oc4c(O)ccc5c4[C@@]31CCN(CC1CC1)[C@@H]2C5)c1cc2ccccc2cn1", "values": [{"measurement": "Ratio Ki", "setting": "[1]", "result": "> 146"}, {"measurement": "Ratio Ki", "setting": "[2]", "result": "> 146"}, {"measurement": "Activity", "setting": "[3]", "result": 0, "unit": "%"}]}
{"smiles": "O=C(O[C@@]12CCC(=O)[C@@H]3Oc4c(O)ccc5c4[C@@]31CCN(CC1CC1)[C@@H]2C5)c1cnc2ccccc2c1", "values": [{"measurement": "Ratio Ki", "setting": "[1]", "result": 55}, {"measurement": "Ratio Ki", "setting": "[2]", "result": 304}, {"measurement": "Activity", "setting": "[3]", "result": 22, "unit": "%"}]}
{"smiles": "O=C(O[C@@]12CCC(=O)[C@@H]3Oc4c(O)ccc5c4[C@@]31CCN(CC1CC1)[C@@H]2C5)c1cccnc1", "values": [{"measurement": "Ratio Ki", "setting": "[1]", "result": 30}, {"measurement": "Ratio Ki", "setting": "[2]", "result": 107}, {"measurement": "Activity", "setting": "[3]", "result": 0, "unit": "%"}]}
{"smiles": "COC(=O)/C=C/C(=O)N[C@@H]1CC[C@@]2(O)[C@H]3Cc4ccc(O)c5c4[C@@]2(CCN3CC2CC2)[C@H]1O5", "values": [{"measurement": "Ki", "setting": "[4]", "result": 0.41, "unit": "nM"}, {"measurement": "Ki", "setting": "[5]", "result": 27.8, "unit": "nM"}, {"measurement": "Ki", "setting": "[6]", "result": 0.94, "unit": "nM"}, {"measurement": "Activity", "setting": "[3]", "result": 0, "unit": "%"}]}
{"smiles": "O=C(O[C@@]12CCC(=O)[C@@H]3Oc4c(O)ccc5c4[C@@]31CCN(CC1CC1)[C@@H]2C5)c1ccc2ccccc2c1", "values": [{"measurement": "Ratio Ki", "setting": "[1]", "result": "< 1"}, {"measurement": "Ratio Ki", "setting": "[2]", "result": 4}, {"measurement": "Activity", "setting": "[3]", "result": 0, "unit": "%"}]}
{"smiles": "O=C(O[C@@]12CCC(=O)[C@@H]3Oc4c(O)ccc5c4[C@@]31CCN(CC1CC1)[C@@H]2C5)c1ccccn1", "values": [{"measurement": "Ratio Ki", "setting": "[1]", "result": 182}, {"measurement": "Ratio Ki", "setting": "[2]", "result": 838}, {"measurement": "Activity", "setting": "[3]", "result": 0, "unit": "%"}, {"measurement": "Ke", "setting": "[7]", "result": 0.2, "unit": "nM"}]}
{"smiles": "O=C(O[C@@]12CCC(=O)[C@@H]3Oc4c(O)ccc5c4[C@@]31CCN(CC1CC1)[C@@H]2C5)c1ccncc1", "values": [{"measurement": "Ratio Ki", "setting": "[1]", "result": 9}, {"measurement": "Ratio Ki", "setting": "[2]", "result": 73}, {"measurement": "Activity", "setting": "[3]", "result": 0, "unit": "%"}]}
{"smiles": "COc1cccc2c1[C@]13CCN(CC4CC4)[C@H](C2)[C@]1(OC)CCC(=O)C3", "values": [{"measurement": "Ratio Ki", "setting": "[1]", "result": 45}, {"measurement": "Ratio Ki", "setting": "[2]", "result": 40}]}
{"smiles": "O=C(O[C@@]12CCC(=O)[C@@H]3Oc4c(O)ccc5c4[C@@]31CCN(CC1CC1)[C@@H]2C5)c1ccccc1", "values": [{"measurement": "Ratio Ki", "setting": "[1]", "result": 5}, {"measurement": "Ratio Ki", "setting": "[2]", "result": "> 81"}, {"measurement": "Activity", "setting": "[3]", "result": 0, "unit": "%"}]}
